Experimental data published in ChEMBL document CHEMBL4334486 (J Med Chem, 2019).
The source made the active and inactive calls. The calls are words filed in the database; no cut-off is given here.

Tests used:
Pseudomonas aeruginosa [1] = experiment: Antibiofilm activity against Pseudomonas aeruginosa PAO1 assessed as inhibition of biofilm formation incubated for 8 hrs at 20 uM by crystal violet based O'Toole method relative to control; type: functional; details: PAO1, 8 h
Summary of the method: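 O'Toole biofilm assay. PAO1 is grown in M63 minimal medium with 0.4% arginine and 1 mM MgSO4. Compound at 20 μM, or an equal volume of water as vehicle control, is added at inoculation. Incubation is 8 h at 37 °C. Growth is read at 550 nm on removed medium. Biofilm is stained with 0.1% crystal violet and quantified.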

Pseudomonas aeruginosa [2] = experiment: Antimicrobial activity against siderophore-deficient Pseudomonas aeruginosa PAD07 in siderophore-deficient PAD07 assessed as inhibition of bacterial growth at 0.0625 to 128 ug/mL incubated for 24 hrs under iron-supplemented succinate minimal medium in the presence of 50 uM of FeCl3; type: functional, organism-based
Summary of the method: (§1)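 Succinate minimal medium with FeCl3 at 8 μg/mL (50 μM), inoculated with the strain at 0.5 McFarland. Compound is added from 2-fold DMSO dilutions; DMSO alone is the growth control. Incubation is 24 h. OD600 gives growth, with cell-free baselines. Runs are at least duplicate, mean + SD; Mann−Whitney test, p<0.05.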

Pseudomonas aeruginosa [3] = experiment: Antimicrobial activity against Pseudomonas aeruginosa PAO1 assessed as inhibition of bacterial growth under Mueller-Hinton conditions without iron supplementation; type: functional
Summary of the method: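 Ciprofloxacin and deferoxamine serve as controls. MIC is taken as the highest dilution with visually clear wells.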

[4] = Toxicity in human CFBEdeltaF cells isolated from CF patient at 20 uM incubated for 24 hrs by LDH assay; type: cell-based
Summary of the method: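 CF bronchial epithelial CFBEΔF monolayers are treated with compound at 20 μM (water vehicle control) for 24 h. Cytotoxicity is measured as LDH released into the medium. Triton is the lysis reference.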

Pseudomonas aeruginosa [5] = experiment: Antibiofilm activity against Pseudomonas aeruginosa PAO1 assessed as inhibition of biofilm formation incubated for 24 to 25 hrs at 50 uM by WST8 dye based Diggle-protocol method relative to control; type: functional
Summary of the method: (§2)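 Modified Diggle microtiter method. Medium is 0.25% (w/v) nutrient broth no. 2 containing compound. PAO1 is grown overnight in LB, washed, and inoculated normalized to OD600 of 1. Plates are incubated humid for 24−25 h at 37 °C and washed twice with water. Wells are then stained for 3 h at 37 °C with 0.5 mM WST-8 plus 20 μM phenazine ethosulfate. Supernatant absorbance is read at 450 nm to give viable biofilm cells.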

Pseudomonas aeruginosa [6] = experiment: Induction of fluorescent pyoverdine-1 siderophore production in siderophore-producing Pseudomonas aeruginosa PAO1 at 0.125 to 128 ug/mL incubated for 24 hrs under iron-supplemented succinate minimal medium in the presence of 50 uM of FeCl3; type: functional, organism-based
Summary of the method: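 PAO1 in succinate minimal medium with 8 μg/mL (50 μM) FeCl3, compound from DMSO dilutions. Plates are incubated 24 h at 35 °C. Iron-free pyoverdine is read by absorbance at 405 nm and by fluorescence (excitation 400 nm, emission 447 nm), with cell-free baselines. Runs are in duplicate at least twice, mean + SD.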

Pseudomonas aeruginosa [7] = experiment: Antibiofilm activity against Pseudomonas aeruginosa PAO1 assessed as inhibition of biofilm formation incubated for 8 hrs at 20 uM by crystal violet based O'Toole method relative to control
[8] = molecular target: Fucose-binding lectin PA-IIL (Pseudomonas aeruginosa (strain ATCC 15692 / DSM 22644 / CIP 104116 / JCM14847 / LMG 12228 / 1C / PRS 101 / PAO1)) (UniProt Q9HYN5); experiment: Potency index, ratio of IC50 for Me-alpha-L-fucoside to IC50 for test compound for inhibition of Pseudomonas aeruginosa LecB by fluorescence polarization assay
[9] = molecular target: Fucose-binding lectin PA-IIL (Pseudomonas aeruginosa (strain ATCC 15692 / DSM 22644 / CIP 104116 / JCM14847 / LMG 12228 / 1C / PRS 101 / PAO1), UniProt Q9HYN5); experiment: Inhibition of Pseudomonas aeruginosa LecB by fluorescence polarization assay
Pseudomonas aeruginosa [10] = experiment: Antimicrobial activity against siderophore-producing Pseudomonas aeruginosa PAO1 assessed as inhibition of bacterial growth at 0.125 to 128 ug/mL under iron-supplemented succinate minimal medium in the presence of 50 uM of FeCl3; type: functional, organism-based; summary of the method: as §1
Pseudomonas aeruginosa [11] = experiment: Toxicity in Pseudomonas aeruginosa PAO1 incubated for 24 to 25 hrs at 20 uM in presence of sub-inhibitory concentration of tobramycin by WST8 dye based Diggle-protocol method relative to control; type: organism-based; details: in vivo
Pseudomonas aeruginosa [12] = experiment: Antibiofilm activity against Pseudomonas aeruginosa PAO1 assessed as inhibition of biofilm formation incubated for 24 to 25 hrs at 20 uM in presence of sub-inhibitory concentration of tobramycin by WST8 dye based Diggle-protocol method relative to control; type: functional, organism-based
Summary of the method: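 Diggle WST-8 biofilm method. PAO1 in 0.25% nutrient broth is exposed to compound at 20 μM mixed with tobramycin at 0.1 μM (subinhibitory). Incubation is 24−25 h at 37 °C. Washed wells are stained 3 h with 0.5 mM WST-8 and 20 μM phenazine ethosulfate. A450 of the supernatant is read.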

[13] = molecular target: Fucose-binding lectin PA-IIL (Pseudomonas aeruginosa (strain ATCC 15692 / DSM 22644 / CIP 104116 / JCM14847 / LMG 12228 / 1C / PRS 101 / PAO1)) (UniProt Q9HYN5); experiment: Potency index, ratio of IC50 for Me-alpha-D-mannoside to IC50 for test compound for inhibition of Pseudomonas aeruginosa LecB by fluorescence polarization assay
Pseudomonas aeruginosa [14] = experiment: Antibiofilm activity against Pseudomonas aeruginosa PAO1 assessed as inhibition of biofilm formation incubated for 24 to 25 hrs at 20 uM by WST8 dye based Diggle-protocol method relative to control; type: functional; summary of the method: as §2
Pseudomonas aeruginosa [15] = experiment: Antimicrobial activity against Pseudomonas aeruginosa PAO1 assessed as inhibition of planktonic cells growth at >0.15 uM incubated for 24 to 25 hrs; type: functional, organism-based
Summary of the method: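 PAO1 inoculum from overnight LB culture, washed in 0.25% (w/v) nutrient broth no. 2, normalized to OD600 1 and added to the same broth containing the test compound. Incubation was 24−25 h at 37 °C in a humid environment. Planktonic growth was read from the supernatant: it was regrown in LB at 37 °C for 7−8 h and OD600 was compared with no-supernatant, or CFU were plated on LB agar.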

Chain of Fucose-binding lectin PA-IIL (Q9HYN5 whole entry): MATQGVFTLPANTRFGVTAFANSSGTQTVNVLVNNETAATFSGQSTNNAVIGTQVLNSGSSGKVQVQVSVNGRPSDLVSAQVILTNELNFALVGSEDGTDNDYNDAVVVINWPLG
Chain of Fucose-binding lectin PA-IIL (Pseudomonas aeruginosa (strain ATCC 15692 / DSM 22644 / CIP 104116 / JCM14847 / LMG 12228 / 1C / PRS 101 / PAO1)) (Q9HYN5 as listed by the source): as the sequence (Q9HYN5 whole entry) above

## C[C@@H]1O[C@@H](OCc2cn(CCCCCC(=O)N(O)Cc3cn(CCCOc4c5cc(C(C)(C)C)cc4Cc4cc(C(C)(C)C)cc(c4OCCCn4cc(CN(O)C(=O)CCCCCn6cc(CO[C@@H]7O[C@@H](C)[C@@H](O)[C@@H](O)[C@@H]7O)nn6)nn4)Cc4cc(C(C)(C)C)cc(c4OCCCn4cc(CN(O)C(=O)CCCCCn6cc(CO[C@@H]7O[C@@H](C)[C@@H](O)[C@@H](O)[C@@H]7O)nn6)nn4)Cc4cc(C(C)(C)C)cc(c4OCCCn4cc(CN(O)C(=O)CCCCCn6cc(CO[C@@H]7O[C@@H](C)[C@@H](O)[C@@H](O)[C@@H]7O)nn6)nn4)C5)nn3)nn2)[C@@H](O)[C@H](O)[C@@H]1O
Pseudomonas aeruginosa [1]
  inhibition at 20 µM: 72%
Pseudomonas aeruginosa [2]
  Activity: inactive
Pseudomonas aeruginosa [3]
  MIC: > 512 µg/mL
[4]
  Activity: Non-Toxic
Pseudomonas aeruginosa [5]
  inhibition: inactive
Pseudomonas aeruginosa [6]
  Activity: Dose-dependent effect
Pseudomonas aeruginosa [7]
  inhibition: inactive
[8]
  Ratio IC50: 3.37
[9]
  IC50: 249 nM
Pseudomonas aeruginosa [10]
  Activity: inactive

## CC(C)(C)c1cc2c(OCCCn3cc(CN(O)C(=O)CCCCCn4cc(CO[C@H]5O[C@H](CO)[C@@H](O)[C@H](O)[C@@H]5O)nn4)nn3)c(c1)Cc1cc(C(C)(C)C)cc(c1OCCCn1cc(CN(O)C(=O)CCCCCn3cc(CO[C@H]4O[C@H](CO)[C@@H](O)[C@H](O)[C@@H]4O)nn3)nn1)Cc1cc(C(C)(C)C)cc(c1OCCCn1cc(CN(O)C(=O)CCCCCn3cc(CO[C@H]4O[C@H](CO)[C@@H](O)[C@H](O)[C@@H]4O)nn3)nn1)Cc1cc(C(C)(C)C)cc(c1OCCCn1cc(CN(O)C(=O)CCCCCn3cc(CO[C@H]4O[C@H](CO)[C@@H](O)[C@H](O)[C@@H]4O)nn3)nn1)C2
Pseudomonas aeruginosa [1]
  inhibition at 20 µM: 84%
Pseudomonas aeruginosa [11]
  Activity: Non-Toxic
Pseudomonas aeruginosa [3]
  MIC: > 512 µg/mL
[4]
  Activity: Non-Toxic
Pseudomonas aeruginosa [12]
  inhibition: Active
Pseudomonas aeruginosa [5]
  inhibition at 50 µM: 70%
[13]
  Ratio IC50: 236
Pseudomonas aeruginosa [14]
  inhibition at 20 µM: 83%
Pseudomonas aeruginosa [6]
  Activity: Dose-dependent effect
[9]
  IC50: 664 nM
Pseudomonas aeruginosa [10]
  Activity: inactive

## CC(C)(C)c1cc2c(OCCCn3cc(CN(O)C(=O)CCCCCn4cc(CO[C@H]5O[C@H](CO)[C@@H](O)[C@H](O)[C@H]5O)nn4)nn3)c(c1)Cc1cc(C(C)(C)C)cc(c1OCCCn1cc(CN(O)C(=O)CCCCCn3cc(CO[C@H]4O[C@H](CO)[C@@H](O)[C@H](O)[C@H]4O)nn3)nn1)Cc1cc(C(C)(C)C)cc(c1OCCCn1cc(CN(O)C(=O)CCCCCn3cc(CO[C@H]4O[C@H](CO)[C@@H](O)[C@H](O)[C@H]4O)nn3)nn1)Cc1cc(C(C)(C)C)cc(c1OCCCn1cc(CN(O)C(=O)CCCCCn3cc(CO[C@H]4O[C@H](CO)[C@@H](O)[C@H](O)[C@H]4O)nn3)nn1)C2
Pseudomonas aeruginosa [1]
  inhibition at 20 µM: 92%
[4]
  Activity: Non-Toxic

## C[C@@H]1O[C@@H](OCc2cn(CCCCCC(=O)NOCc3ccccc3)nn2)[C@@H](O)[C@H](O)[C@@H]1O
[9]
  IC50: 500 nM

## NC[C@H]1O[C@H](O[C@H]2[C@H](O)[C@@H](O[C@H]3O[C@H](CO)[C@@H](O)[C@H](N)[C@H]3O)[C@H](N)C[C@@H]2N)[C@H](N)C[C@@H]1O
Pseudomonas aeruginosa [15]
  Activity: Active

## O=C(CCCCCn1cc(CO[C@H]2O[C@H](CO)[C@@H](O)[C@H](O)[C@@H]2O)nn1)NOCc1ccccc1
[9]
  IC50: 146000 nM
